Laboratory results published in PubChem BioAssay.
Calls of active or inactive are those of the source.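 Rule for the calls, unless noted: active = fluorescence slope after compound addition differing from the mean of all tested samples at 99.7% confidence, mostly higher but some lower; inactive = the rest.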

Experiments:
[1] = inhibitors of TNFa-induced NFkB p65 translocation, primary screen, imaging, HUVEC, MLSMR starter and 10KST1 sets (AID 438;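 active = inhibition above 20% together with a positive visual image hit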;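 note: compound added about 3h40 before a 20 min TNFalpha stimulation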;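 for inhibition: signal is the nuclear over cytoplasmic p65 intensity ratio per well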); details: HUVEC TNFa-induced p65 nuclear translocation; cell count: measured here: nuclei count (cytotoxicity indicator), at 2.08 µM; inhibition: at 2 µM, stronger effect = higher value, 0% TNFa-plus-vehicle, 100% no-TNFa wells
[2] = inhibitors of mutant huntingtin aggregation, primary screen, imaging, exon1htt(103Q)mCFP cells, high-content imaging (AID 483;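 active = visual image review flags a hit and inhibition of aggregation exceeds 20%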;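 note: compound exposure lasted 3 days before fixation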;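 for nuclei count: percent of the per-plate median nuclei count of sample wells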); details: exon1htt(103Q)mCFP cell line, aggregate imaging, at 2 µM; inhibition of aggregation: stronger effect = higher value; nuclei count: measured here: cell count, toxicity
[3] = inhibitors of E-selectin induction by TNFa, primary screen, imaging, HUVEC, immunofluorescence, MLSMR starter and 10KST1 sets (AID 487;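 active = visually confirmed hit in the image check and inhibition above 20%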;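 for inhibition: signal is fraction of cell area covered by stained E-selectin grains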;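 for nuclei count: 100% = median nuclei count of all wells on the same plate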); details: HUVEC TNFalpha-induced E-selectin immunofluorescence imaging, at 2 µM; inhibition: stronger effect = higher value; nuclei count: measured here: cell number, toxicity
[4] = target: Voltage-gated potassium channel subunit beta-2 (Rattus norvegicus) (UniProt P62483); assay: KvBeta enzyme negative modulators, primary screen, biochemical, NADPH fluorescence (AID 622;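 active = fluorescence slope higher than the sample average by over 3 SD, cut at about -0.22 in these data, passing the limit was not always enough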;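 note: slope of raw intensity against log time taken from 70 to 1610 s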); details: recombinant KvBeta, 4-cyanobenzaldehyde reduction, at 10 µM, stronger effect = higher value
Chain of Voltage-gated potassium channel subunit beta-2 (Rattus norvegicus) (P62483 whole entry, looked up): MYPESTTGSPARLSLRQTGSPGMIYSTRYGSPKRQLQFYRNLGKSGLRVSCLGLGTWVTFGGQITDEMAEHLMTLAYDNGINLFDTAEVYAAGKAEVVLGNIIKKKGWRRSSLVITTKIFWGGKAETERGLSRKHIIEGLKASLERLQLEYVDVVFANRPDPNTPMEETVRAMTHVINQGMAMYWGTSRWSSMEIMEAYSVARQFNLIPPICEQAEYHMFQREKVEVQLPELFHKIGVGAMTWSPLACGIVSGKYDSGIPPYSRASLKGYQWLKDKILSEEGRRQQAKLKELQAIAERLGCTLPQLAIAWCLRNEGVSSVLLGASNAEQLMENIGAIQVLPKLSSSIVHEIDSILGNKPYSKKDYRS

[5] = target: Voltage-gated potassium channel subunit beta-2 (Rattus norvegicus) (UniProt P62483); assay: KvBeta positive modulators, primary screen, biochemical, NADPH fluorescence (AID 623;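 active = NADPH fluorescence slope more negative than the mean of all samples by about 3 SD, 99.7% confidence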;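 note: fluorescence intensity change per second fitted from 20 to 320 s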); details: Recombinant KvBeta, NADPH fluorescence decrease slope, 10 min; at 10 µM; stronger effect = lower value
[6] = target: Muscarinic acetylcholine receptor M4 (Homo sapiens) (UniProt P08173); assay: compounds altering M4/GIRK thallium flux, either direction, primary screen, M4 allosteric agonist project, cell-based, HEK293 M4/GIRK, BTC-AM (AID 625); details: at 10 µM, actives lie on both sides;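 note: thallium influx through GIRK channels coupled to M4 in HEK293 cells with BTC-AM dye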
Chain of Muscarinic acetylcholine receptor M4 (Homo sapiens) (P08173 whole entry, looked up): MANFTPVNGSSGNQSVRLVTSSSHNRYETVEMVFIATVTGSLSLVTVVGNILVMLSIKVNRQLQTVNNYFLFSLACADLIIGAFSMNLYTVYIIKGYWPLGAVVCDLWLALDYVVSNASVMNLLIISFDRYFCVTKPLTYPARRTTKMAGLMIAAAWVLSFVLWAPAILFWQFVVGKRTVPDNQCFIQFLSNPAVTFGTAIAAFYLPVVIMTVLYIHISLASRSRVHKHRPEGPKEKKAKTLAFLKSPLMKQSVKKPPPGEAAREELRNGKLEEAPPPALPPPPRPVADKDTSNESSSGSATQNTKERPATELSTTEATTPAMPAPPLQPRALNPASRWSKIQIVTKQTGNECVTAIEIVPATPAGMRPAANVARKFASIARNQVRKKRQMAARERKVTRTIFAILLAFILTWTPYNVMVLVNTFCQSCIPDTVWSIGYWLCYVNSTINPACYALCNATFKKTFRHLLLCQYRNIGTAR
How it was run: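 Material: M4/GIRK1/GIRK2 stable HEK293 cell line. Medium: pH 7.3 thallium assay buffer. Dosing: single compound concentration, 10 µM final. Schedule: 1 h dye loading, 2 min kinetic read. Measured by: kinetic fluorescence with BTC-AM dye. Read-out: post-addition slope, 15–24 s, of baseline-normalized fluorescence. Benchmarks: carbachol and DMSO controls.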

[7] = inhibitors of Sendai virus-induced IRF3 signaling, primary screen, TLR/RLR signaling modifier project, cell-based, Sendai virus stimulus, luciferase, 10K MLSCN set (AID 602276;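 active = inhibition at or above 50% at 10 µM; inactive = inhibition below 50%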;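 note: firefly luciferase from ISG56 promoter only with Renilla not read in this screen; 0% = Sendai virus plus DMSO and 100% = medium plus DMSO without virus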); details: HEK293 RL24 IRF3 luciferase reporter, at 10 µM, stronger effect = higher value
[8] = inhibitors of poly I:C-induced TLR3 signaling, primary screen, cell-based, poly I:C stimulus, luciferase, 10K MLSCN set (AID 602277;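 active = inhibition of the reporter signal at or above 50%; inactive = inhibition below 50%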); details: HEK293-TLR3 RL24 IRF3 luciferase reporter, at 10 µM, stronger effect = higher value

Row | Structure (SMILES) | cell count [1] | inhibition [1] | inhibition of aggregation [2] | nuclei count [2] [%] | inhibition [3] | nuclei count [3] [%] | fluorescence slope [4] | NADPH fluorescence slope [5] | fluorescence slope [6] | inhibition [7] | inhibition [8]
1 | COC(=O)c1c(-c2ccc(F)cc2)noc1N | 502 | 5.3% (inactive) | -3.7% (inactive) | 106 | -2% (inactive) | 104 | -0.278 (inactive) | -6.3e-06 (inactive) | 0.00633 (inactive) | -1.09% (inactive) | -9.58% (inactive)
2 | CCOC(=O)C1CCN(C(=O)c2c(-c3c(Cl)cccc3Cl)noc2C)CC1 | 376 | 1.6% (inactive) | 20.9% (inactive) | 94.8 | -89.8% (inactive) | 110 | -0.557 (inactive) | -4.4e-05 (inactive) | 0.00598 (inactive) | 4.89% (inactive) | 12.6% (inactive)
3 | Cc1cc(S(=O)(=O)NC2CCCCC2)ccc1OCC(=O)NCc1ccccn1 | 346 | -8.6% (inactive) | 7.8% (inactive) | 96.4 | -70.2% (inactive) | 106 | -0.607 (inactive) | 5.7e-06 (inactive) | 0.0059 (inactive) | 20.7% (inactive) | 34% (inactive)
4 | Brc1ccc2[nH]ncc2c1 | 364 | 4.4% (inactive) | 8.2% (inactive) | 91.4 | 13.4% (inactive) | 77 | -0.477 (inactive) | -3.1e-06 (inactive) | 0.00572 (inactive) | 15.5% (inactive) | 22.5% (inactive)
5 | Cc1csc(NC(=O)c2sc3nc(-c4cccs4)ccc3c2N)n1 | 340 | -1.9% (inactive) | 30.2% (inactive) | 68.7 | -5.9% (inactive) | 90.5 | -0.0131 (active) | 2.9e-06 (inactive) | 0.0189 (active) | -19.2% (inactive) | -115% (inactive)
6 | COC(=O)c1cn(-c2ccccc2)nc1C(=O)OC | 232 | 5.8% (inactive) | -0.8% (inactive) | 92.6 | 24% (inactive) | 77.4 | -0.441 (inactive) | -7.4e-05 (inactive) | 0.00607 (inactive) | 4.01% (inactive) | 1.15% (inactive)
7 | COCCN1C(=O)C(=O)/C(=C(/O)c2cccc(S(=O)(=O)N(C)C)c2)C12C(=O)N(C)c1ccccc12 (centres undefined) | 584 | -22.3% (inactive) | 5.4% (inactive) | 115 | -76.4% (inactive) | 107 | -0.483 (inactive) | -5e-05 (inactive) | 0.00617 (inactive) | 8.34% (inactive) | 33.7% (inactive)
8 | COc1ccc(Cl)cc1NC(=O)COc1cccc(-n2cnnn2)c1 | 371 | 1.2% (inactive) | 5.6% (inactive) | 102 | 10.9% (inactive) | 112 | -0.528 (inactive) | -1.9e-05 (inactive) | 0.00451 (inactive) | 6.87% (inactive) | -12.1% (inactive)
9 | Cn1c2c(c(=O)[nH]c1=O)C(NC(=O)c1ccco1)(C(F)(F)F)C(=O)N2 (centres undefined) | 618 | 8.2% (inactive) | -9.2% (inactive) | 108 | -95% (inactive) | 135 | -0.542 (inactive) | -6.4e-05 (inactive) | 0.00391 (inactive) | -2.84% (inactive) | 6.27% (inactive)
10 | NS(=O)(=O)c1ccc(NCc2c(F)cccc2Cl)cc1 | 300 | -3% (inactive) | 36.6% (inactive) | 79.8 | 38.8% (inactive) | 99.4 | -0.515 (inactive) | -0.000161 (inactive) | 0.00288 (inactive) | 8.08% (inactive) | -2.77% (inactive)
11 | CCN(CC)S(=O)(=O)c1ccc(C(=O)Oc2ccc3c(c2)OCO3)cc1 | 603 | -8.9% (inactive) | -5% (inactive) | 108 | -19.8% (inactive) | 110 | -0.477 (inactive) | 1.4e-07 (inactive) | 0.00717 (inactive) | 1.83% (inactive) | 9.42% (inactive)
12 | S=c1[nH]nc(COc2ccccc2)n1C1CCCCC1 | 552 | 8% (inactive) | 18.7% (inactive) | 91.7 | 48.2% (inactive) | 105 | -0.553 (inactive) | -3e-06 (inactive) | 0.0103 (inactive) | -4.8% (inactive) | 10.9% (inactive)
13 | CC1CCN(CCC(=O)Nc2ccc(Br)cc2)CC1 | 612 | 7.4% (inactive) | -13.6% (inactive) | 99.8 | 88.6% (active) | 179 | -0.42 (inactive) | 2.4e-06 (inactive) | 0.00434 (inactive) | 14% (inactive) | 19.3% (inactive)
14 | CC(=O)c1cc(-c2ccccc2)n(CC(=O)N2CCN(C3CCCC3)CC2)c1C | 407 | 8.8% (inactive) | 23.8% (inactive) | 81 | 25.1% (inactive) | 103 | -0.571 (inactive) | -7.1e-05 (inactive) | 0.00681 (inactive) | 13.3% (inactive) | 23.8% (inactive)
